Experimental data from paper PMC10883374 (Science Advances, 2022).
Changes are numbered by the printed parent chain.

Assays:
[1] = target: dSAMTOR (WT, full-length) (Drosophila melanogaster, UniProt Q9W138); experiment: ITC ligand binding, WT dSAMTOR
Summary of the method: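 Full-length dSAMTOR was expressed as His6-SUMO fusion in E. coli BL21 (DE3), Ni-NTA purified, tag-cleaved, then gel-filtered into 10 mM Hepes pH 7.5, 150 mM NaCl, 1 mM DTT. ITC ran at 25°C: 20 × 2 µl injections of 1 mM SAM or SAH into 0.2 mM protein, discarding an initial 0.8 µl injection, with a buffer background titration. Single-site nonlinear least-squares fit gave ΔH, n and Kd.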

V66W/E67P mutant dSAMTOR = V66W/E67P mutant dSAMTOR (Drosophila melanogaster, UniProt Q9W138, E67P/V66W); experiment: ITC ligand binding, V66W/E67P dSAMTOR
Summary of the method: (§1)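 Tag-free dSAMTOR, expressed as His6-SUMO fusion in E. coli BL21(DE3), purified by Ni-NTA and gel filtration into 10 mM Hepes pH 7.5, 150 mM NaCl, 1 mM DTT. At 25°C, 1 mM SAM or SAH was titrated into 0.2 mM protein over 20 injections, with a background titration into buffer. Single-site fit gave Kd, ΔH and n; ΔG and ΔS were calculated. Runs: three for measurable binding, two for undetectable binding.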

F135A mutant dSAMTOR = F135A mutant dSAMTOR (Drosophila melanogaster, UniProt Q9W138, F135A); experiment: ITC ligand binding, F135A dSAMTOR
Summary of the method: as §1

[2] = target: T1, R95A hSAMTOR interaction with GATOR1-KICSTOR (Homo sapiens, UniProt Q1RMZ1, R95A); experiment: Co-IP of Flag-hSAMTOR-R95A with HA-Nprl3 and Myc-Kaptin with or without SAM; format: biochemical; conditions: HEK 293T cell lysates, 0.5 mM SAM
T1 sequence (Q1RMZ1 1-405 R95A): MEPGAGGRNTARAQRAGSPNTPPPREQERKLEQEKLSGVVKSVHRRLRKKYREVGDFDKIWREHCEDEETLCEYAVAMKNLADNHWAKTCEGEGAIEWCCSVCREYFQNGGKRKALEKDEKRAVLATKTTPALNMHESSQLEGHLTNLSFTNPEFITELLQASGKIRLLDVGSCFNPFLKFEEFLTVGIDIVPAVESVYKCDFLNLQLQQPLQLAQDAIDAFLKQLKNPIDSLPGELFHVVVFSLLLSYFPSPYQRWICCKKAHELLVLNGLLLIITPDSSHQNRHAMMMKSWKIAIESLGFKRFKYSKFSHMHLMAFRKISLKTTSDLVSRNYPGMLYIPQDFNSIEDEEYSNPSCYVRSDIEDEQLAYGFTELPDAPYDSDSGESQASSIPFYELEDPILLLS

[3] = target: T2, D202A hSAMTOR interaction with GATOR1-KICSTOR (Homo sapiens, UniProt Q1RMZ1, D202A); experiment: Co-IP of Flag-hSAMTOR-D202A with HA-Nprl3 and Myc-Kaptin with or without SAM; format: biochemical; conditions: HEK 293T cell lysates, 0.5 mM SAM
T2 sequence (Q1RMZ1 1-405 D202A): T1 sequence (Q1RMZ1 1-405 R95A) with A95R, D202A

hSAMTOR = conditions: read-out: dissociation constant (Kd); cited from earlier work

Chain of F135A mutant dSAMTOR (Q9W138 whole entry F135A): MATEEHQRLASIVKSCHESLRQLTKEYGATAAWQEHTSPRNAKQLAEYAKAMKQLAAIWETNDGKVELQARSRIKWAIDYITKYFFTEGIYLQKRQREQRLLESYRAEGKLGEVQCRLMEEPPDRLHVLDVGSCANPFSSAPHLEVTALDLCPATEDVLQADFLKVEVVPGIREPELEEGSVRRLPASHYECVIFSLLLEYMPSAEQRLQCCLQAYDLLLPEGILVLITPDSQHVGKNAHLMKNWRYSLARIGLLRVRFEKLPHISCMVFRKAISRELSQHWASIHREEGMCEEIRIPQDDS
Chain of V66W/E67P mutant dSAMTOR (Q9W138 whole entry V66W/E67P, the tested form may be a part): as the sequence (Q9W138 whole entry F135A) above, with V66W, E67P, A135F counted along it
Chain of dSAMTOR (WT, full-length) (Q9W138 whole entry, the tested form may be a part): as the sequence (Q9W138 whole entry F135A) above, with A135F counted along it

C[S+](CC[C@H](N)C(=O)[O-])C[C@H]1O[C@@H](n2cnc3c(N)ncnc32)[C@H](O)[C@@H]1O (some centres unmarked) [SAM, S-adenosylmethionine]
Kd [1]: 10.7 ± 0.88 µM | TΔS ([1]; ITC, 25°C, WT dSAMTOR): 4.66 kcal/mol | n value ([1]; ITC, 25°C, WT dSAMTOR): 0.75 ± 0.08 | ΔH ([1]; ITC, 25°C, WT dSAMTOR): -2.12 ± 0.05 kcal/mol | Kd (V66W/E67P mutant dSAMTOR): 9.47 ± 0.81 µM | n value (V66W/E67P mutant dSAMTOR; ITC, 25°C, V66W/E67P dSAMTOR): 0.88 ± 0.02 | ΔH (V66W/E67P mutant dSAMTOR; ITC, 25°C, V66W/E67P dSAMTOR): -3.01 ± 0.08 kcal/mol | Kd (F135A mutant dSAMTOR): 6.46 ± 0.4 µM | increase of binding affinity compared to the WT dSAMTOR (F135A mutant dSAMTOR; F135A vs WT dSAMTOR, ITC): < 2 fold | n value (F135A mutant dSAMTOR; ITC, 25°C, F135A dSAMTOR): 0.79 ± 0.01 | ΔH (F135A mutant dSAMTOR; ITC, 25°C, F135A dSAMTOR): -5.24 ± 0.11 kcal/mol | effect of SAM on interaction of hSAMTOR with GATOR1-KICSTOR (co-IP) [2]: comparable interactions with GATOR1 and KICSTOR in both the absence and presence of SAM | effect of SAM on interaction of hSAMTOR with GATOR1-KICSTOR (co-IP) [3]: comparable interactions with GATOR1 and KICSTOR in both the absence and presence of SAM | Kd (hSAMTOR): 7 µM
